Source: ChEMBL document CHEMBL1255494, “In vivo comparison of the pharmacodynamic targets for echinocandin drugs against Candida species” (Antimicrob Agents Chemother, 2010)
Values after ≈ are worked out from the molar mass of the structure shown.

Experiments:
[1] = Cmax in Candida albicans infected neutropenic ICR Swiss mouse at 20 mg/kg, ip; format: ADME, organism-based; design: dose 20 mg/kg, route intraperitoneal; details: ICR Swiss, in vivo
Summary of the method: (§1)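 Neutropenic female ICR Swiss mice (cyclophosphamide sc at 150 mg/kg on day −4, 100 mg/kg on day −1 and day +2) infected iv via tail vein with Candida; single ip doses of 5, 20 or 80 mg/kg. Serum drawn from 3 mice per time point at eight time points and assayed by microbiologic assay (C. albicans K1) or […]. Noncompartmental analysis; AUC by trapezoidal rule.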

Candida parapsilosis [2] = experiment: Antifungal activity against Candida parapsilosis 20423.078 after 24 hrs; format: functional; details: Lodderomyces parapsilosis, 20423.078, 24 h
Summary of the method: (§2)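 MICs by CLSI M27-A3 broth dilution in RPMI 1640, inoculum 0.5 × 10³ to 2.5 × 10³ cells/ml, 35°C. Read visually at 24 h as the lowest concentration giving ≥50% growth reduction versus control. Run on three occasions in duplicate and reported as the mean. C. krusei ATCC 6258 and C. parapsilosis ATCC 22019 served as QC strains.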

Candida albicans [3] = experiment: Antifungal activity against Candida albicans infected in ICR Swiss mouse assessed as log reduction in bacterial count […]; format: functional
Summary of the method: (§3)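 Female ICR Swiss mice, neutropenic via cyclophosphamide s.c. (150 mg/kg day −4, 100 mg/kg day −1 and day +2), infected by tail-vein injection of clinical isolates 2 h before therapy. Intraperitoneal dosing every 24 h for 4 days, 4–6 dose levels from 0.078 to 160 mg/kg, 3 mice per regimen. Kidney CFU counted at 96 h. Sigmoid dose-effect fit gives static dose and 1 log kill dose relative to burden at start of therapy.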

Nakaseomyces glabratus [4] = experiment: Antifungal activity against Candida glabrata 513 after 24 hrs; format: functional; details: Nakaseomyces glabratus, 513, 24 h
Summary of the method: (§4)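 Broth microdilution per CLSI M27-A3 in RPMI 1640; inoculum 0.5 × 10³ to 2.5 × 10³ cells/ml, 35°C. […] Three separate occasions in duplicate, mean reported; C. krusei ATCC 6258 and C. parapsilosis ATCC 22019 as daily QC.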

Candida parapsilosis [5] = experiment: Antifungal activity against Candida parapsilosis 20477.078 after 24 hrs; format: functional; details: Lodderomyces parapsilosis, 20477.078, 24 h; summary of the method: as §2
Nakaseomyces glabratus [6] = experiment: Antifungal activity against Candida glabrata infected in neutropenic ICR Swiss mouse assessed log reduction in bacterial count […]; format: functional; summary of the method: as §3
Candida parapsilosis [7] = experiment: Antifungal activity against Candida parapsilosis 20450.096 after 24 hrs; format: functional; details: Lodderomyces parapsilosis, 20450.096, 24 h; summary of the method: as §2
Candida orthopsilosis = experiment: Antifungal activity against Candida orthopsilosis 20577.055 after 24 hrs; format: functional; details: Lodderomyces orthopsilosis, 20577.055, 24 h; summary of the method: as §2
Candida albicans [8] = experiment: Fungistatic activity against Candida albicans infected in neutropenic ICR Swiss mouse after 24 hrs; format: functional; summary of the method: as §3
[9] = Cmax in Candida albicans infected neutropenic ICR Swiss mouse at 5 mg/kg, ip; format: ADME, organism-based; design: dose 5 mg/kg, route intraperitoneal; details: ICR Swiss, in vivo; summary of the method: as §1
Nakaseomyces glabratus [10] = experiment: Antifungal activity against Candida glabrata infected in ICR Swiss mouse; format: functional; summary of the method: as §3
Nakaseomyces glabratus [11] = experiment: Antifungal activity against Candida glabrata 5376 after 24 hrs; format: functional; details: Nakaseomyces glabratus, 5376, 24 h; summary of the method: as §4
[12] = AUC (0 to 24 hrs) in Candida albicans infected neutropenic ICR Swiss mouse at 20 mg/kg, ip; format: ADME, organism-based; design: time < 24 hr, dose 20 mg/kg, route intraperitoneal; details: plasma; summary of the method: as §1
Nakaseomyces glabratus [13] = experiment: Antifungal activity against Candida glabrata 33616 after 24 hrs; format: functional; details: Nakaseomyces glabratus, 33616, 24 h; summary of the method: as §2
Candida parapsilosis [14] = experiment: Antifungal activity against Candida parapsilosis infected in ICR Swiss mouse assessed log reduction in bacterial count […]; format: functional; summary of the method: as §3
Mus musculus = experiment: Protein binding in Candida albicans infected neutropenic ICR Swiss mouse at 80 mg/kg, ip; format: ADME, organism-based; design: dose 80 mg/kg, route intraperitoneal; details: in vivo
Candida albicans [15] = experiment: Antifungal activity against Candida albicans 98-234 after 24 hrs; format: functional; details: 98-234, 24 h; summary of the method: as §2
[16] = Cmax in Candida albicans infected neutropenic ICR Swiss mouse at 80 mg/kg, ip; format: ADME, organism-based; design: dose 80 mg/kg, route intraperitoneal; details: ICR Swiss, in vivo; summary of the method: as §1
Candida parapsilosis [17] = experiment: Antifungal activity against Candida parapsilosis 20423.072 after 24 hrs; format: functional; details: Lodderomyces parapsilosis, 20423.072, 24 h; summary of the method: as §2
Candida albicans [18] = experiment: Antifungal activity against Candida albicans infected in ICR Swiss mouse; format: functional; summary of the method: as §3
Candida parapsilosis [19] = experiment: Antifungal activity against Candida parapsilosis 20511.092 after 24 hrs; format: functional; details: Lodderomyces parapsilosis, 20511.092, 24 h; summary of the method: as §2
Candida parapsilosis [20] = experiment: Antifungal activity against Candida parapsilosis 20553.009 after 24 hrs; format: functional; details: Lodderomyces parapsilosis, 20553.009, 24 h; summary of the method: as §2
Nakaseomyces glabratus [21] = experiment: Antifungal activity against Candida glabrata 5592 after 24 hrs; format: functional; details: Nakaseomyces glabratus, 5592, 24 h; summary of the method: as §4
Nakaseomyces glabratus [22] = experiment: Antifungal activity against Candida glabrata 33609 after 24 hrs; format: functional; details: Nakaseomyces glabratus, 33609, 24 h; summary of the method: as §4
Candida parapsilosis [23] = experiment: Antifungal activity against Candida parapsilosis 20477.048 after 24 hrs; format: functional; details: Lodderomyces parapsilosis, 20477.048, 24 h; summary of the method: as §2
Candida parapsilosis [24] = experiment: Antifungal activity against Candida parapsilosis infected in ICR Swiss mouse; format: functional; summary of the method: as §3
Candida parapsilosis [25] = experiment: Antifungal activity against Candida parapsilosis 20435.057 after 24 hrs; format: functional; details: Lodderomyces parapsilosis, 20435.057, 24 h; summary of the method: as §2
Nakaseomyces glabratus [26] = experiment: Antifungal activity against Candida glabrata 32930 after 24 hrs; format: functional; details: Nakaseomyces glabratus, 32930, 24 h; summary of the method: as §4
Candida parapsilosis [27] = experiment: Antifungal activity against Candida parapsilosis 20489.085 after 24 hrs; format: functional; details: Lodderomyces parapsilosis, 20489.085, 24 h; summary of the method: as §4
[28] = AUC (0 to 24 hrs) in Candida albicans infected neutropenic ICR Swiss mouse at 5 mg/kg, ip; format: ADME, organism-based; design: time < 24 hr, dose 5 mg/kg, route intraperitoneal; details: plasma; summary of the method: as §1
Candida parapsilosis [29] = experiment: Fungistatic activity against Candida parapsilosis infected in neutropenic ICR Swiss mouse after 24 hrs; format: functional; summary of the method: as §3
Candida albicans [30] = experiment: Antifungal activity against Candida albicans 580 after 24 hrs; format: functional; details: Candida albicans, 580, 24 h; summary of the method: as §4
Candida parapsilosis [31] = experiment: Antifungal activity against Candida parapsilosis 20385.079 after 24 hrs; format: functional; details: Lodderomyces parapsilosis, 20385.079, 24 h; summary of the method: as §2
Candida albicans [32] = experiment: Antifungal activity against Candida albicans 98-210 after 24 hrs; format: functional; details: 98-210, 24 h; summary of the method: as §4
Candida parapsilosis [33] = experiment: Antifungal activity against Candida parapsilosis 20557.012 after 24 hrs; format: functional; details: Lodderomyces parapsilosis, 20557.012, 24 h; summary of the method: as §2
Nakaseomyces glabratus [34] = experiment: Fungistatic activity against Candida glabrata infected in neutropenic ICR Swiss mouse after 24 hrs; format: functional; summary of the method: as §3
Candida metapsilosis = experiment: Antifungal activity against Candida metapsilosis 20463.02 after 24 hrs; format: functional; details: Lodderomyces metapsilosis, 20463.02, 24 h; summary of the method: as §2
Candida albicans [35] = experiment: Antifungal activity against Candida albicans K1 after 24 hrs; format: functional; details: K1, 24 h; summary of the method: as §4
Candida parapsilosis [36] = experiment: Antifungal activity against Candida parapsilosis 20562.03 after 24 hrs; format: functional; details: Lodderomyces parapsilosis, 20562.03, 24 h; summary of the method: as §2
Candida parapsilosis [37] = experiment: Antifungal activity against Candida parapsilosis 20519.069 after 24 hrs; format: functional; details: Lodderomyces parapsilosis, 20519.069, 24 h; summary of the method: as §2
Nakaseomyces glabratus [38] = experiment: Antifungal activity against Candida glabrata 35315 after 24 hrs; format: functional; details: Nakaseomyces glabratus, 35315, 24 h; summary of the method: as §2
[39] = AUC (0 to 24 hrs) in Candida albicans infected neutropenic ICR Swiss mouse at 80 mg/kg, ip; format: ADME, organism-based; design: time < 24 hr, dose 80 mg/kg, route intraperitoneal; details: plasma; summary of the method: as §1
Candida albicans [40] = experiment: Antifungal activity against Candida albicans 98-17 after 24 hrs; format: functional; details: 98-17, 24 h; summary of the method: as §2
Nakaseomyces glabratus [41] = experiment: Antifungal activity against Candida glabrata 34341 after 24 hrs; format: functional; details: Nakaseomyces glabratus, 34341, 24 h; summary of the method: as §2
Candida albicans [42] = experiment: Antifungal activity against Candida albicans 570 after 24 hrs; format: functional; details: Candida albicans, 570, 24 h; summary of the method: as §2

Work on `CC[C@H](C)C[C@H](C)CCCCCCCCC(=O)N[C@H]1C[C@@H](O)[C@@H](NCCN)NC(=O)[C@@H]2[C@@H](O)CCN2C(=O)[C@H]([C@H](O)CCN)NC(=O)[C@H]([C@H](O)[C@@H](O)c2ccc(O)cc2)NC(=O)[C@@H]2C[C@@H](O)CN2C(=O)[C@H]([C@@H](C)O)NC1=O` [CASPOFUNGIN] yielded a Cmax [1] of 26000 ng/mL, an MIC (Candida parapsilosis [2]) of 0.25 µg/mL (≈ 0.229 µM) and an Activity (Candida albicans [3]) of 2.91 mg/kg. It also gave an MIC (Nakaseomyces glabratus [4]) of 0.03 µg/mL (≈ 0.0274 µM), an MIC (Candida parapsilosis [5]) of 0.5 µg/mL (≈ 0.457 µM) and an Activity (Nakaseomyces glabratus [6]) of 1.16 mg/kg. The MIC (Candida parapsilosis [7]) was 0.5 µg/mL (≈ 0.457 µM), the MIC (Candida orthopsilosis) was 0.06 µg/mL (≈ 0.0549 µM) and the Activity (Candida albicans [8]) was 0.72 mg/kg. For the same compound, the Cmax [9] was 18000 ng/mL, the Emax (Nakaseomyces glabratus [10]) was 7 log10 CFU/kidneys and the ED50 (Nakaseomyces glabratus [10]; Nakaseomyces glabratus) was 6.9 mg/kg. It also gave an MIC (Nakaseomyces glabratus [11]) of 0.03 µg/mL (≈ 0.0274 µM), an AUC(0-t) at 24 h [12] of 345 µg·h/mL and an MIC (Nakaseomyces glabratus [13]) of 0.25 µg/mL (≈ 0.229 µM). For the same compound, the Activity (Candida parapsilosis [14]) was 9.84 mg/kg, the Activity (Mus musculus) was 97% and the MIC (Candida albicans [15]) was 0.03 µg/mL (≈ 0.0274 µM). It also gave a Cmax [16] of 58 µg/mL, an MIC (Candida parapsilosis [17]) of 0.12 µg/mL (≈ 0.11 µM) and an Emax (Candida albicans [18]) of 4.1 log10 CFU/kidneys. It also gave an ED50 (Candida albicans [18]; Candida albicans) of 8 mg/kg, an MIC (Candida parapsilosis [19]) of 0.06 µg/mL (≈ 0.0549 µM) and an MIC (Candida parapsilosis [20]) of 1 µg/mL (≈ 0.915 µM). The MIC (Nakaseomyces glabratus [21]) was 0.03 µg/mL (≈ 0.0274 µM), the MIC (Nakaseomyces glabratus [22]) was 0.03 µg/mL (≈ 0.0274 µM) and the MIC (Candida parapsilosis [23]) was 4 µg/mL (≈ 3.66 µM). For the same compound, the Emax (Candida parapsilosis [24]) was 5.5 log10 CFU/kidneys, the ED50 (Candida parapsilosis [24]; Lodderomyces parapsilosis) was 10.4 mg/kg and the MIC (Candida parapsilosis [25]) was 0.06 µg/mL (≈ 0.0549 µM). It also gave an MIC (Nakaseomyces glabratus [26]) of 0.03 µg/mL (≈ 0.0274 µM), an MIC (Candida parapsilosis [27]) of 0.25 µg/mL (≈ 0.229 µM) and an AUC(0-t) at 24 h [28] of 164 µg·h/mL. For the same compound, the Activity (Candida parapsilosis [29]) was 3.56 mg/kg, the MIC (Candida albicans [30]) was 0.03 µg/mL (≈ 0.0274 µM) and the MIC (Candida parapsilosis [31]) was 0.5 µg/mL (≈ 0.457 µM). For the same compound, the MIC (Candida albicans [32]) was 0.02 µg/mL (≈ 0.0183 µM), the MIC (Candida parapsilosis [33]) was 0.12 µg/mL (≈ 0.11 µM) and the Activity (Nakaseomyces glabratus [34]) was 0.33 mg/kg. It also gave an MIC (Candida metapsilosis) of 0.06 µg/mL (≈ 0.0549 µM), an MIC (Candida albicans [35]) of 0.03 µg/mL (≈ 0.0274 µM) and an MIC (Candida parapsilosis [36]) of 0.25 µg/mL (≈ 0.229 µM). It also gave an MIC (Candida parapsilosis [37]) of 1 µg/mL (≈ 0.915 µM), an MIC (Nakaseomyces glabratus [38]) of 0.12 µg/mL (≈ 0.11 µM) and an AUC(0-t) at 24 h [39] of 667 µg·h/mL. The MIC (Candida albicans [40]) was 0.12 µg/mL (≈ 0.11 µM), the MIC (Nakaseomyces glabratus [41]) was 0.25 µg/mL (≈ 0.229 µM) and the MIC (Candida albicans [42]) was 0.12 µg/mL (≈ 0.11 µM).
